Source: PMC4148169 (Journal of Medicinal Chemistry, 2014)
Structures can show the parent of a compound that is named as a salt. Where two headings read alike, the source gives them in different places.

Columns and labels:
[1] = Solubility in oral dosing vehicles; type: physicochemical; conditions: oral dosing vehicle
Single dose PK = type: in vivo; conditions: female, Swiss Webster, mouse, plasma, po, 50 mg/kg
Method in brief: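 Eight-week-old female Swiss Webster mice were given one oral gavage dose of 50 mg/kg, formulated at 10 mg/mL in 20% solutol/80% water. Nine mice were dosed, with n = 3 plasma samples at about 0.25, 0.5, 1, 2, 4, 6, 8, 12 and 24 h. Plasma protein was precipitated with 5 volumes of acetonitrile and filtered through 0.2 μm, then quantified by LC-MS/MS.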

T. cruzi Y luc strain = type: in vivo, Trypanosoma cruzi; conditions: posaconazole 20 mg/kg, ip, bid, 4 days; two independent experiments (A, B)
[2] = cited from earlier work
human 3A4 = conditions: cited from earlier work
CYP2D6 = CYP2D6 (Homo sapiens, UniProt P10635); test: CYP inhibition in human liver microsomes, 2D6; type: in vitro ADME
CYP2C9 = CYP2C9 (Homo sapiens, UniProt P11712); test: CYP inhibition in human liver microsomes, 2C9; type: in vitro ADME
CYP3A4 = CYP3A4 (Homo sapiens, UniProt P08684); test: CYP inhibition in human liver microsomes, 3A4; type: in vitro ADME
CYP1A2 = target: T1, CYP1A2 (Homo sapiens, UniProt P05177); test: CYP inhibition in human liver microsomes, 1A2; type: in vitro ADME
T1 sequence (P05177 1-516): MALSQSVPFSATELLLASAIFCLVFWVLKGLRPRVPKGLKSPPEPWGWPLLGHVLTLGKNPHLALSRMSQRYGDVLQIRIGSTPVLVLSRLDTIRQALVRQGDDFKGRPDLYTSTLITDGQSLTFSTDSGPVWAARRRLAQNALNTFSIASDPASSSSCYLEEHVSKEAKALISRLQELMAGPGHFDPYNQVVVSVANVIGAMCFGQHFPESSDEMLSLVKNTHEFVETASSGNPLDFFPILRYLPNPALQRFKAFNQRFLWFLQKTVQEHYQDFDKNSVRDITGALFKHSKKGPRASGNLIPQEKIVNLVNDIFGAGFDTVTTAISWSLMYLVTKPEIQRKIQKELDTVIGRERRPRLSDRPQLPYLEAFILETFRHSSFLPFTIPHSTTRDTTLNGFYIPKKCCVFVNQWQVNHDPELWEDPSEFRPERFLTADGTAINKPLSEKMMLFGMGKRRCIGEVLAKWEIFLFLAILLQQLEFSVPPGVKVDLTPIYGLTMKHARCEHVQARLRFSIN

2C9 = conditions: read-out: IC50 toward 2C9; cited from earlier work
[3] = read-out: IC50 against human 3A4, ref 35
[4] = read-out: IC50 against human 3A4, ref 67

Chain of CYP2D6 (P10635 whole entry): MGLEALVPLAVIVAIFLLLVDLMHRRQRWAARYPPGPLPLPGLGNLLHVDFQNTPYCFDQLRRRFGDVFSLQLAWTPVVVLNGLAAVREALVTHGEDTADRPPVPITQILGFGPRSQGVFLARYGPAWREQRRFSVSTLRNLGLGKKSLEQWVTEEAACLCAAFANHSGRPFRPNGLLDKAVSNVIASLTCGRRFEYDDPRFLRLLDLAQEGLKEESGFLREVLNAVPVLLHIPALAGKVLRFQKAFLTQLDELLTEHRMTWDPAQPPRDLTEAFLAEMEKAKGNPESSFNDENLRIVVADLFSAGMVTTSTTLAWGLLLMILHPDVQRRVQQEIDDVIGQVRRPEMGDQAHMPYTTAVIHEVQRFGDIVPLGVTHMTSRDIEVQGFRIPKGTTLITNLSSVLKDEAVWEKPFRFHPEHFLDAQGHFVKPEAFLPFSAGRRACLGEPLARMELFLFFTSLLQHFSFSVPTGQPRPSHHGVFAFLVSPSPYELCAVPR
Chain of CYP3A4 (P08684 whole entry): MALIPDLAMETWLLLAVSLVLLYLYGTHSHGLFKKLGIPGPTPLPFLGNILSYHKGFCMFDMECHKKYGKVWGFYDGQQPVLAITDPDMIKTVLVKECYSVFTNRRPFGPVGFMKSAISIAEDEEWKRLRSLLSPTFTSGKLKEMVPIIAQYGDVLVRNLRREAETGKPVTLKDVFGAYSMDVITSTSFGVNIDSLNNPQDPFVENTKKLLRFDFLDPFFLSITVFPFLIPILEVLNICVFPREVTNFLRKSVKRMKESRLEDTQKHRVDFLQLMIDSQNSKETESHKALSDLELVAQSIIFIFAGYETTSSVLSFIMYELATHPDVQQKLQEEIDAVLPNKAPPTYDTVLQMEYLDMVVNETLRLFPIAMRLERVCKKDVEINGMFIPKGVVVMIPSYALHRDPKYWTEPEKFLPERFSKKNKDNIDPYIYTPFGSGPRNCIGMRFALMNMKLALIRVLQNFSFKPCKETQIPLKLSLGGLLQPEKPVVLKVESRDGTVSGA
Chain of CYP2C9 (P11712 whole entry): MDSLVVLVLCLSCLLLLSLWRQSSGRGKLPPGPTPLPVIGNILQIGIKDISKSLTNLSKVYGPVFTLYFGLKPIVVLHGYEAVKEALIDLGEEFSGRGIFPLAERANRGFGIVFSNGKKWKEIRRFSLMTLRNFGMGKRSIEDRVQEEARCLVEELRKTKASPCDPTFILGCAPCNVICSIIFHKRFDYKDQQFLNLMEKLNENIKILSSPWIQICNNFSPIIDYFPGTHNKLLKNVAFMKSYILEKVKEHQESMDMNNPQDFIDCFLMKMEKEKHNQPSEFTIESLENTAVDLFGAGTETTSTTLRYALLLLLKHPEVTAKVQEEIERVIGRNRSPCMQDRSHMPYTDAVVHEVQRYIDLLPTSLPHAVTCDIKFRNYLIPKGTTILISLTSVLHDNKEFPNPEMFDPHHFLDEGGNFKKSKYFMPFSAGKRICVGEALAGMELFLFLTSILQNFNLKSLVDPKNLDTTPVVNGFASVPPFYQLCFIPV

## O=C(N[C@H](Cc1c[nH]c2ccccc12)C(=O)Nc1ccncc1)c1ccc(-c2ccc(F)c(Cl)c2)cc1F [compound 7, (R)-N-(3-(1H-Indol-3-yl)-1-oxo-1-(pyridin-4-ylamino)propan-2-yl)-3′-chloro-3,4′-difluoro-[1,1′-biphenyl]-4-carboxamide hydrochloride]
[1]
  solubility in 20% HPβCD: fully soluble

## O=C(N[C@H](Cc1c[nH]c2ccccc12)C(=O)Nc1ccncc1)c1ccc(-c2ccc(F)c(C(F)(F)F)c2)cc1F [compound 6, (R)-N-(3-(1H-Indol-3-yl)-1-oxo-1-(pyridin-4-ylamino)propan-2-yl)-3,4′-difluoro-3′-(trifluoromethyl)-[1,1′-biphenyl]-4-carboxamide]
Single dose PK
  half-life: < 3.3 h

## CC[C@@H]([C@H](C)O)n1ncn(-c2ccc(N3CCN(c4ccc(OC[C@@H]5CO[C@@](Cn6cncn6)(c6ccc(F)cc6F)C5)cc4)CC3)cc2)c1=O [Posaconazole]
T. cruzi Y luc strain
  inhibition of parasitemia, positive control: 94–99%
[2]
  half-life in humans: measured in days
Human 3A4; [3]
  IC50: 350 nM
Human 3A4; [4]
  IC50: 120 nM
CYP2D6
  inhibition at 1 µM: -9%
CYP2C9
  inhibition at 1 µM: -3%
CYP3A4
  inhibition at 1 µM: 68%
CYP1A2
  inhibition at 1 µM: -11%

## CCO.C[C@@H](c1nc(-c2ccc(C#N)cc2)cs1)[C@@](Cn1cncn1)(OCOP(=O)(O)O)c1ccc(F)cc1F.NCCCC[C@H](N)C(=O)O [E1224]
[2]
  half-life in humans: measured in days

## O=C([C@@H](c1ccc(Cl)cc1)c1cccnc1)N1CCN(c2ccc(C(F)(F)F)cc2)CC1 [EPL-BS1246]
Human 3A4; read-out: IC50 toward 3A4
  IC50: ≥ 20000 nM
2C9
  IC50: 8000 to 9000 nM

## CC(=O)N1CCN(c2ccc(OCC3COC(Cn4ccnc4)(c4ccc(Cl)cc4Cl)O3)cc2)CC1 (stereo not shown) [ketoconazole]
Human 3A4; [3]
  IC50: 40 nM
Human 3A4; [4]
  IC50: 8 nM

## O=C(N[C@H](Cc1c[nH]c2ccccc12)C(=O)Nc1ccncc1)c1ccc(-c2ccc(F)c(F)c2)cc1F [compound 2, (R)-N-(3-(1H-Indol-3-yl)-1-oxo-1-(pyridin-4-ylamino)propan-2-yl)-3,3′,4′-trifluoro-[1,1′-biphenyl]-4-carboxamide]
Single dose PK
  half-life: < 3.3 h
